{"data": "Measurements collected from several papers", "action": "inhibitor", "CDK2": "Cyclin-dependent kinase 2 (CDK2, Homo sapiens, UniProt P24941)", "PARP2": "Poly [ADP-ribose] polymerase 2 (PARP2, Homo sapiens, UniProt Q9UGN5)", "note": "Compare with care: the assays were run in different laboratories."}
{"SMILES": "Cc1n[nH]c2ccc3nc(-c4ccc(C(=O)NCCN(C)C)cc4)c4c(c3c12)CCC(C)(C)C4", "target": "CDK2", "assay": "enzyme activity", "IC50": "> 1000 nM"}
{"SMILES": "NC(=O)c1cccnc1", "target": "Nicotinamide N-methyltransferase (NNMT, Homo sapiens, UniProt P40261)", "assay": "enzyme activity in cells", "IC50": "> 31600 nM"}
{"SMILES": "CN(C)CCNC(=O)c1ccc(-c2nc3ccc4[nH]ncc4c3c3c2CCCCC3)cn1", "target": "CDK2", "assay": "enzyme activity", "IC50": "210 nM"}
{"SMILES": "Cn1cc(C2=C(c3cn(CCCSC(=N)N)c4ccccc34)C(=O)NC2=O)c2ccccc21", "target": "Mitogen-activated protein kinase kinase kinase kinase 1 (MAP4K1, Homo sapiens, UniProt Q92918)", "assay": "enzyme activity", "IC50": "54.4 nM"}
{"SMILES": "COc1ccc2c(=O)[nH]c3c(nnn3Cc3ccc(C)cc3)c2c1", "target": "PARP2", "assay": "enzyme activity, fluorescence", "IC50": "> 10000 nM"}
{"SMILES": "CC(=O)N1C(=O)NC(C)=C(C(=O)OCC(C)C)C1c1cccc([N+](=O)[O-])c1 (racemic)", "target": "Voltage-dependent L-type calcium channel subunit alpha-1C (Cacna1c, Rattus norvegicus, UniProt P22002)", "assay": "ion current, patch clamp", "IC50": "1300 nM"}
{"SMILES": "CN(C)CCNC(=O)c1ccc(-c2nc3ccc4[nH]ncc4c3c3c2CC(C)(C)CC3)cc1", "target": "CDK2", "assay": "enzyme activity", "IC50": "145 nM"}
{"SMILES": "Cc1ccc(Cn2nnc3c4ccc(F)cc4c(=O)[nH]c32)cc1", "target": "PARP2", "assay": "enzyme activity", "IC50": "> 10000 nM"}
{"SMILES": "CC(=O)C(=O)N(CC(C)C)NC(=O)[C@H](Cc1ccccc1)NC(=O)[C@H](CC(C)C)NC(=O)[C@H](CCc1ccccc1)NC(=O)OCc1ccccc1", "target": "Cathepsin B (CTSB, Homo sapiens, UniProt P07858)", "assay": "enzyme activity, fluorescence", "setting": "pH 6", "IC50": "31500 nM"}
{"SMILES": "O=c1[nH]c(=O)c(Cc2cccc(C(F)(F)F)c2)c([C@H]2CC[C@H](c3ccccc3)CC2)[nH]1", "target": "Multidrug and toxin extrusion protein 1 (SLC47A1, Homo sapiens, UniProt Q96FL8)", "assay": "transporter uptake", "IC50": "> 8000 nM"}
{"SMILES": "Cc1cccc(Cn2nnc3c4ccc(F)cc4c(=O)[nH]c32)c1", "target": "PARP2", "assay": "enzyme activity", "IC50": "> 10000 nM"}
{"SMILES": "Cc1cc(O)c(-c2ccc([C@@H](C)CN(C)C)cc2)c2c1[nH]c(=O)c1sccc12", "target": "Cyclin-dependent kinase 8, with cyclin C (CDK8, Homo sapiens, UniProt P49336)", "assay": "enzyme activity", "IC50": "> 1000 nM"}
